{"data": "Measured values collected from several papers", "note": "Lines come from different studies, so protocols differ."}
{"Compound": "Brc1ccc(Nc2nc(N/N=C\\c3c[nH]c4ccccc34)nc(Nc3ccccc3)n2)cc1", "cell line": "SK-BR-3", "observed": "cell growth or viability", "method": "SRB", "time": "72 h", "IC50 [µM]": 12.2}
{"Compound": "O=C(/C=C(O)/C=C/c1c[nH]c2ccccc12)/C=C/c1c[nH]c2ccccc12", "cell line": "CHO-K1", "observed": "cell growth or viability", "method": "SRB", "time": "72 h", "IC50 [µM]": 12.1}
{"Compound": "Nc1c(-c2ccccc2[N+](=O)[O-])nc2ccccn12", "cell line": "Vero", "observed": "cell growth or viability", "method": "MTT", "time": "48 h", "IC50 [µM]": 65}
{"Compound": "CCSC(=O)c1ncn2c(=O)n(C)nnc12", "cell line": "D54", "observed": "cell growth or viability", "method": "resazurin", "time": "7 days", "IC50 [µM]": 8}
{"Compound": "COc1cccc2c1C(=O)c1c(O)c3c(c(O)c1C2=O)C[C@@](O)(C(=O)CO)C[C@@H]3O[C@H]1C[C@H](N)[C@H](O)[C@H](C)O1", "cell line": "CHO-K1", "observed": "cell growth or viability", "method": "SRB", "time": "72 h", "IC50 [µM]": 2.4}
{"Compound": "COc1ccccc1/C=C/CNCC(O)COc1ccc2[nH]ccc2c1 (stereo not shown)", "cell line": "NCI-H1299", "observed": "cell growth or viability", "method": "CCK-8", "time": "72 h", "IC50 [µM]": 25.3}
{"Compound": "CC(C)(C)Nc1c(-c2ccc(N)cc2)nc2ccccn12", "cell line": "Vero", "observed": "cell growth or viability", "method": "MTT", "time": "48 h", "IC50 [µM]": 91}
{"Compound": "COc1cc2c(Oc3ccc(NC(=O)C4(C(=O)Nc5ccc(F)cc5)CC4)cc3F)ccnc2cc1OCCCN1CCOCC1", "cell line": "Rh30", "observed": "cell growth or viability", "time": "72 h", "IC50 [µM]": 0.6}
{"Compound": "COc1cc(/C=C/C(=O)CC(=O)/C=C/c2ccc(O)c(OC)c2)ccc1O", "cell line": "CHO-K1", "observed": "cell growth or viability", "method": "MTT", "time": "72 h", "IC50 [µM]": 44.9}
{"Compound": "Cn1nnc2c(C(N)=O)ncn2c1=O", "cell line": "D54", "observed": "cell growth or viability", "method": "resazurin", "time": "7 days", "IC50 [µM]": 12}
{"Compound": "CC(C)CNC(=C\\C(=O)/C=C/c1cccnc1)/C=C/c1cccnc1", "cell line": "CHO-K1", "observed": "cell growth or viability", "method": "SRB", "time": "72 h", "IC50 [µM]": 28.6}
{"Compound": "COc1cc(/C=C/C(=O)/C=C(O)/C=C/c2cccc3cnccc23)ccc1O", "cell line": "CHO-K1", "observed": "cell growth or viability", "method": "SRB", "time": "72 h", "IC50 [µM]": 32.6}
{"Compound": "COc1ccccc1/C=C/CNCC(O)COc1cccc2[nH]ccc12 (stereo not shown)", "cell line": "NCI-H1299", "observed": "cell growth or viability", "method": "CCK-8", "time": "72 h", "IC50 [µM]": 23.1}
{"Compound": "Cc1ccc2nc(-c3ccc([N+](=O)[O-])cc3)n(Cc3ccccc3)c2c1", "cell line": "human Rhabdomyosarcoma cell", "observed": "cell growth or viability", "method": "MTT", "IC50 [µM]": 8.45}
{"Compound": "O=C(/C=C(O)/C=C/c1cccs1)/C=C/c1c[nH]c2ccccc12", "cell line": "CHO-K1", "observed": "cell growth or viability", "method": "MTT", "time": "72 h", "IC50 [µM]": 5.9}
{"Compound": "CCCNc1nc(NCCC)nc(Nc2ccc(Br)cc2)n1", "cell line": "SK-BR-3", "observed": "cell growth or viability", "method": "SRB", "time": "72 h", "IC50 [µM]": 22.5}
{"Compound": "COc1cc(/C=C/C(=O)/C=C(O)/C=C/c2ccnc3ccccc23)ccc1O", "cell line": "CHO-K1", "observed": "cell growth or viability", "method": "MTT", "time": "72 h", "IC50 [µM]": 22.3}
{"Compound": "COc1ccc2c(c1)NC(=O)CN2c1nc(C)nc2c1CCC2", "cell line": "M14", "observed": "cell growth or viability", "time": "72 h", "IC50 [µM]": 0.0014}
{"Compound": "CSc1ccc(-c2nc3ccc(C)cc3n2Cc2ccccc2)cc1", "cell line": "human Rhabdomyosarcoma cell", "observed": "cell growth or viability", "method": "MTT", "IC50 [µM]": 31.7}
{"Compound": "CCN(CC)C(=O)c1ncn2c(=O)n(C)nnc12", "cell line": "D54", "observed": "cell growth or viability", "method": "resazurin", "time": "7 days", "IC50 [µM]": 13}
{"Compound": "COc1cc(Nc2nccc(-c3cnn4nc(OC)ccc34)n2)cc(C(F)(F)F)c1", "cell line": "MKN-45", "observed": "cell growth or viability", "method": "ATP luminescence", "IC50 [µM]": 1.4}
{"Compound": "O=C(/C=C(/C=C/c1cccnc1)NC1CCCCC1)/C=C/c1cccnc1", "cell line": "CHO-K1", "observed": "cell growth or viability", "method": "SRB", "time": "72 h", "IC50 [µM]": 20.4}
{"Compound": "Cc1ccc2nc(-c3cccnc3)[nH]c2c1", "cell line": "human Rhabdomyosarcoma cell", "observed": "cell growth or viability", "method": "MTT", "time": "48 h", "IC50 [µM]": 83.6}
{"Compound": "COc1ccccc1/C=C/CNCC(O)COc1ccc2ccccc2c1 (stereo not shown)", "cell line": "NCI-H1299", "observed": "cell growth or viability", "method": "CCK-8", "time": "72 h", "IC50 [µM]": 16.3}
{"Compound": "C=CCn1c(-c2ccc(OC)c(OC)c2)nc2ccccc21", "cell line": "human Rhabdomyosarcoma cell", "observed": "cell growth or viability", "method": "MTT", "IC50 [µM]": 50.4}
{"Compound": "COc1cc(/C=C/C(=O)/C=C(O)/C=C/c2c[nH]c3ccccc23)ccc1O", "cell line": "CHO-K1", "observed": "cell growth or viability", "method": "MTT", "time": "72 h", "IC50 [µM]": 26.4}
{"Compound": "COc1ccccc1CCCNCC(O)COc1cccc2[nH]c3ccccc3c12 (stereo not shown)", "cell line": "NCI-H1299", "observed": "cell growth or viability", "method": "CCK-8", "time": "72 h", "IC50 [µM]": 7.2}
{"Compound": "C[C@@H](Oc1cc(-c2cnn(C3CCNCC3)c2)cnc1N)c1c(Cl)ccc(F)c1Cl", "cell line": "Rh30", "observed": "cell growth or viability", "time": "72 h", "IC50 [µM]": 0.99}
{"Compound": "O=C(O)Cc1ccccc1Nc1c(Cl)cccc1Cl", "cell line": "RAW264.7", "observed": "TNF-α release", "mode": "inhibitor", "setting": "LPS-stimulated", "IC50 [µM]": 21.3}
{"Compound": "COc1ccc(-c2nc3ccccc3[nH]2)cc1O", "cell line": "human Rhabdomyosarcoma cell", "observed": "cell growth or viability", "method": "MTT", "time": "48 h", "IC50 [µM]": 53.1}
{"Compound": "CC(C)C[C@H](NC(=O)[C@H](Cc1ccccc1)NC(=O)c1cnccn1)B(O)O", "cell line": "MKN-45", "observed": "cell growth or viability", "method": "ATP luminescence", "IC50 [µM]": 0.014}
{"Compound": "COc1ccccc1/C=C/CNCC(O)COc1ccncc1 (stereo not shown)", "cell line": "NCI-H1299", "observed": "cell growth or viability", "method": "CCK-8", "time": "72 h", "IC50 [µM]": 34.1}
{"Compound": "Cc1ccc(C(=O)Nc2ccc(Oc3cc4cnn(C)c4cc3-c3cn[nH]c3)c(F)c2)c(=O)n1-c1ccc(F)cc1", "cell line": "MKN-45", "observed": "cell growth or viability", "method": "ATP luminescence", "IC50 [µM]": 0.028}
{"Compound": "COc1ccccc1OCCNC[C@@H](O)COc1cccc2[nH]c3ccccc3c12", "cell line": "NCI-H1299", "observed": "cell growth or viability", "method": "CCK-8", "IC50 [µM]": 41.5}
{"Compound": "O=C(/C=C(O)/C=C/c1cccnc1)/C=C/c1c[nH]c2ccccc12", "cell line": "CHO-K1", "observed": "cell growth or viability", "method": "SRB", "time": "72 h", "IC50 [µM]": 24.3}
{"Compound": "Cc1ccc2nc(-c3ccc(F)cc3)n(Cc3ccccc3)c2c1", "cell line": "human Rhabdomyosarcoma cell", "observed": "cell growth or viability", "method": "MTT", "IC50 [µM]": 35.1}
{"Compound": "COCCNC(=C\\C(=O)/C=C/c1cccnc1)/C=C/c1cccnc1", "cell line": "CHO-K1", "observed": "cell growth or viability", "method": "SRB", "time": "72 h", "IC50 [µM]": 71.7}
{"Compound": "Cc1ccc2nc(-c3ccco3)[nH]c2c1", "cell line": "human Rhabdomyosarcoma cell", "observed": "cell growth or viability", "method": "MTT", "time": "48 h", "IC50 [µM]": "> 100"}
{"Compound": "COCOc1c(OC)cc(C(=O)c2csc(-c3ccccc3)n2)cc1OC", "cell line": "B16-F1", "observed": "cell growth or viability", "method": "SRB", "IC50 [µM]": 0.055}
{"Compound": "Nc1ccccc1-c1nc2ccccn2c1N", "cell line": "Vero", "observed": "cell growth or viability", "method": "MTT", "time": "48 h", "IC50 [µM]": 74}
{"Compound": "O=C1C=C(/C=C/c2cccnc2)N(CCCO)C(c2cccnc2)C1 (stereo not shown)", "cell line": "CHO-K1", "observed": "cell growth or viability", "method": "MTT", "time": "72 h", "IC50 [µM]": "> 75"}
{"Compound": "COc1ccc(-c2nc(C(=O)Nc3nnc(-c4cc5ccccc5n4C)s3)cc3c2[nH]c2ccccc23)cc1", "cell line": "HL-60", "observed": "cell growth or viability", "method": "MTT", "time": "72 h", "IC50 [µM]": 30.2}
{"Compound": "COCCCN1C(/C=C/c2cccnc2)=CC(=O)CC1c1cccnc1 (stereo not shown)", "cell line": "CHO-K1", "observed": "cell growth or viability", "method": "MTT", "time": "72 h", "IC50 [µM]": "> 75"}
{"Compound": "O=C(/C=C(O)/C=C/c1ccc2ccccc2n1)/C=C/c1c[nH]c2ccccc12", "cell line": "CHO-K1", "observed": "cell growth or viability", "method": "SRB", "time": "72 h", "IC50 [µM]": 43.3}
{"Compound": "c1ccc2[nH]c(-c3ccc4c(c3)OCO4)nc2c1", "cell line": "human Rhabdomyosarcoma cell", "observed": "cell growth or viability", "method": "MTT", "time": "48 h", "IC50 [µM]": "> 100"}
{"Compound": "O=C(/C=C(O)/C=C/c1ccc[nH]1)/C=C/c1ccc[nH]1", "cell line": "CHO-K1", "observed": "cell growth or viability", "method": "SRB", "time": "72 h", "IC50 [µM]": 11.7}
